Measurements from ChEMBL document CHEMBL2163328, “Inhibition of TNF-α-Induced Inflammation by andrographolide via down-regulation of the PI3K/Akt signaling pathway” (J Nat Prod, 2011).
Activity calls are given as the source filed them. No cut-off for these calls is given here.

Assays:
[1] = tested on: HUVEC; test: Inhibition of TNFalpha-stimulated ICAM-1 mRNA expression in HUVEC at 10 to 25 uM pretreated for 16 hrs before TNFalpha challenge measured after 6 hrs by RT-PCR analysis; assay type: functional, cell-based; settings: Homo sapiens
How it was run: (§1)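 HUVEC pretreated 16 h, then TNF-α 1 ng/mL for 6 h. Total RNA isolated with TRIzol; 4 μg reverse-transcribed with M-MLV RT and oligo(dT). ICAM-1 amplified for 32 cycles (94 °C 1 min, 55 °C 1 min, 72 °C 2 min) after 95 °C for 5 min. Normalized to GAPDH; products resolved on 1% agarose and quantified by densitometry.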

[2] = tested on: HUVEC; test: Inhibition of TNFalpha-stimulated human ICAM-1 promoter activity expressed in HUVEC assessed as […] activity at 10 to 25 uM pretreated for 30 mins before TNFalpha challenge measured after 5 hrs by luciferase reporter gene assay; assay type: functional, cell-based
How it was run: (§2)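 HUVEC transiently transfected by nanofection with human ICAM-1 promoter-luciferase (pIC339) plus pSV-β-galactosidase for 4 h. Pretreated 30 min, then TNF-α 1 ng/mL for 5 h. Luciferase activity measured in lysate supernatants and normalized to β-galactosidase activity for transfection efficiency. Three independent experiments.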

[3] = tested on: HUVEC; test: Inhibition of TNFalpha-stimulated DNA binding activity of NFkappaB in HUVEC at 10 to 25 uM pretreated for 16 hrs before TNFalpha challenge measured after 30 mins by EMSA; assay type: cell-based; settings: Homo sapiens
How it was run: (§3)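 EMSA: nuclear extracts prepared by hypotonic then hypertonic (400 mM KCl) extraction. 2 μg nuclear protein incubated with biotin-labeled NF-κB probe and poly(dI-dC) at room temperature for 30 min. Complexes separated on 6% TBE-PAGE, transferred to nylon and detected with streptavidin-HRP. Specificity checked with 100-fold excess unlabeled and mutant oligonucleotides.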

[4] = tested on: HUVEC; test: Induction of NFkappaB activation in HUVEC by EMSA; assay type: cell-based; settings: Homo sapiens; how it was run: as §3
[5] = tested on: HUVEC; test: Inhibition of TNFalpha-stimulated ICAM-1 mRNA expression in HUVEC at 20 uM pretreated for 16 hrs before TNFalpha challenge measured after 6 hrs by RT-PCR analysis; assay type: functional, cell-based; settings: Homo sapiens; how it was run: as §1
[6] = tested on: HUVEC; test: Inhibition of TNFalpha-stimulated human ICAM-1 promoter activity expressed in HUVEC assessed as […] activity at 20 uM pretreated for 30 mins before TNFalpha challenge measured after 5 hrs by luciferase reporter gene assay; assay type: functional, cell-based; how it was run: as §2
[7] = molecular target: RAC-alpha serine/threonine-protein kinase (Homo sapiens) (UniProt P31749); test: Inhibition of activated Akt1 phosphorylation at Ser473 expressed in HUVEC transfected with activated AKT1 assessed as pAKT level at 10 uM after 16 hrs by Western blot analysis (reference value: 272%); assay type: cell-based; parameters: scale not given: the % may be the effect or the level left
[8] = molecular target: RAC-alpha serine/threonine-protein kinase (Homo sapiens) (UniProt P31749); test: Inhibition of TNFalpha-stimulated Akt1 phosphorylation at Ser473 assessed as pAKT level in HUVEC at 10 uM pretreated for 16 hrs before TNFalpha challenge measured after 6 hrs by Western blot analysis (reference value: 249%); parameters: scale not given: the % may be the effect or the level left
[9] = molecular target: RAC-alpha serine/threonine-protein kinase (Homo sapiens) (UniProt P31749); test: Inhibition of TNFalpha-stimulated AKT1-mediated ICAM-1 expression in HUVEC assessed as ICAM1 level at 10 uM pretreated for 16 hrs before TNFalpha challenge measured after 6 hrs by Western blot analysis (reference value: 345%); assay type: cell-based; parameters: scale not given: the % may be the effect or the level left
[10] = molecular target: RAC-alpha serine/threonine-protein kinase (Homo sapiens) (UniProt P31749); test: Inhibition of TNFalpha-stimulated ICAM-1 expression in HUVEC transfected with activated AKT1 assessed as ICAM1 level at 10 uM incubated for 16 hrs by Western blot (reference value: 249%); assay type: cell-based; parameters: scale not given: the % may be the effect or the level left
[11] = tested on: HUVEC; test: Inhibition of TNFalpha-stimulated DNA binding activity of NFkappaB in HUVEC at 5 to 20 uM pretreated for 16 hrs before TNFalpha challenge measured after 30 mins by EMSA; assay type: cell-based; settings: Homo sapiens; how it was run: as §3
[12] = tested on: HUVEC; test: Inhibition of TNFalpha-stimulated cell surface ICAM-1 expression in HUVEC at 5 to 20 uM pretreated for 16 hrs before TNFalpha challenge measured after 6 hrs by flow cytometry; assay type: functional, cell-based; settings: Homo sapiens
How it was run: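 Cell-surface ICAM-1 by flow cytometry. HUVEC pretreated 16 h, then TNF-α 1 ng/mL for 6 h. Cells detached with trypsin and stained with FITC anti-ICAM-1 at 4 °C for 45 min in the dark. Washed three times in cold PBS before analysis. Three independent experiments.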

[13] = tested on: HUVEC; test: Inhibition of TNFalpha-stimulated HUVEC adhesion to BCECF-AM-labeled human HL60 cells at 20 uM pretreated for 16 hrs before TNFalpha challenge measured after 6 hrs by fluorescence assay; assay type: functional
How it was run: (§4)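 HUVEC grown to 80% confluence, pretreated 16 h, then TNF-α 1 ng/mL for 6 h. Co-incubated with 4 × 10^5 BCECF-AM-labeled HL-60 cells per well, 37 °C, 30 min. Nonadherent cells removed by inverted centrifugation at 100g for 5 min. Bound cells lysed in 1% SDS; fluorescence read at ex 490/em 520 nm and converted to adherent cells/well by standard curve. Three independent experiments.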

[14] = Cytotoxicity against TNFalpha-stimulated HUVEC assessed as cell viability at 20 uM pretreated for 16 hrs before TNFalpha challenge measured after 6 hrs by MTT assay (reference value: 103.8 +/- 6.1%); assay type: cell-based; settings: human, TNFalpha-stimulated HUVEC cells; read-out: Activity
[15] = Cytotoxicity against TNFalpha-stimulated HUVEC assessed as cell viability at 10 uM pretreated for 16 hrs before TNFalpha challenge measured after 6 hrs by MTT assay (reference value: 103.8 +/- 6.1%); assay type: cell-based; settings: human, TNFalpha-stimulated HUVEC cells; read-out: Activity
[16] = tested on: HUVEC; test: Toxicity assessed as induction of HUVEC adhesion to BCECF-AM-labeled human HL60 cells by fluorescence assay; assay type: cell-based; how it was run: as §4
[17] = Cytotoxicity against TNFalpha-stimulated HUVEC assessed as cell viability at 5 uM pretreated for 16 hrs before TNFalpha challenge measured after 6 hrs by MTT assay (reference value: 103.8 +/- 6.1%); assay type: cell-based; settings: human, TNFalpha-stimulated HUVEC cells; read-out: Activity
[18] = tested on: HUVEC; test: Toxicity in HUVEC assessed as induction of ICAM-1 expression at 5 to 20 uM measured after 6 hrs by Western blot analysis; assay type: cell-based; settings: human
[19] = tested on: HUVEC; test: Inhibition of TNFalpha-stimulated total ICAM-1 expression in HUVEC at 5 to 20 uM pretreated for 16 hrs before TNFalpha challenge measured after 6 hrs by Western blot analysis; assay type: functional, cell-based; settings: Homo sapiens
How it was run: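 HUVEC pretreated 16 h, then TNF-α 1 ng/mL for 6 h. Lysed in Tris/EDTA/PMSF/aprotinin buffer at pH 7.4; equal protein run on SDS-PAGE and transferred to PVDF. Blocked in 5% milk at 4 °C overnight, probed with anti-ICAM-1 and HRP secondary. ECL detection with densitometric quantitation. Means ± SD, n = 3.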

[20] = molecular target: RAC-alpha serine/threonine-protein kinase (Homo sapiens) (UniProt P31749); test: Induction of Akt1 phosphorylation at Ser473 expressed in HUVEC by Western blot analysis; assay type: cell-based
[21] = molecular target: Transcription factor p65 (Homo sapiens) (UniProt Q04206); test: Inhibition of TNFalpha-stimulated NFkappaB activation in HUVEC assessed as reduction of nuclear p65 level at 20 uM pretreated for 16 hrs before TNFalpha challenge measured after 30 mins by […]
[22] = tested on: HUVEC; test: Inhibition of TNFalpha-stimulated NFkappaB activation in HUVEC assessed as reduction of IkappaB degradation at 20 uM pretreated for 16 hrs before TNFalpha challenge measured after 30 mins by […]; assay type: cell-based; settings: Homo sapiens
[23] = molecular target: RAC-alpha serine/threonine-protein kinase (Homo sapiens) (UniProt P31749); test: Inhibition of TNFalpha-stimulated Akt1 phosphorylation at Ser473 in HUVEC at 20 uM pretreated for 16 hrs before TNFalpha challenge measured after 15 mins by Western blot analysis

Chain of RAC-alpha serine/threonine-protein kinase (Homo sapiens) (P31749 whole entry): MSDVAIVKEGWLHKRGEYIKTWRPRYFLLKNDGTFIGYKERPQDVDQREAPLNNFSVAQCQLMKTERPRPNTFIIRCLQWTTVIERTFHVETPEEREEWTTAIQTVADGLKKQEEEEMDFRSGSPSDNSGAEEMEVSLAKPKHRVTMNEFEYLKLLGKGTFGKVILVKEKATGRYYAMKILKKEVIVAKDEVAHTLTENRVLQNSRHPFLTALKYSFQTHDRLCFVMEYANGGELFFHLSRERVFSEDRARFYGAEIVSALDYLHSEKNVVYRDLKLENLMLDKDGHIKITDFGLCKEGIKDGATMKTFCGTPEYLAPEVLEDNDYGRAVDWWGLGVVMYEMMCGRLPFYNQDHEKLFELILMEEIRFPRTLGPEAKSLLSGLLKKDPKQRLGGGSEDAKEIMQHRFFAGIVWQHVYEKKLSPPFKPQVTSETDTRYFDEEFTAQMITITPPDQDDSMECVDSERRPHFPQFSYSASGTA
Chain of Transcription factor p65 (Homo sapiens) (Q04206 whole entry): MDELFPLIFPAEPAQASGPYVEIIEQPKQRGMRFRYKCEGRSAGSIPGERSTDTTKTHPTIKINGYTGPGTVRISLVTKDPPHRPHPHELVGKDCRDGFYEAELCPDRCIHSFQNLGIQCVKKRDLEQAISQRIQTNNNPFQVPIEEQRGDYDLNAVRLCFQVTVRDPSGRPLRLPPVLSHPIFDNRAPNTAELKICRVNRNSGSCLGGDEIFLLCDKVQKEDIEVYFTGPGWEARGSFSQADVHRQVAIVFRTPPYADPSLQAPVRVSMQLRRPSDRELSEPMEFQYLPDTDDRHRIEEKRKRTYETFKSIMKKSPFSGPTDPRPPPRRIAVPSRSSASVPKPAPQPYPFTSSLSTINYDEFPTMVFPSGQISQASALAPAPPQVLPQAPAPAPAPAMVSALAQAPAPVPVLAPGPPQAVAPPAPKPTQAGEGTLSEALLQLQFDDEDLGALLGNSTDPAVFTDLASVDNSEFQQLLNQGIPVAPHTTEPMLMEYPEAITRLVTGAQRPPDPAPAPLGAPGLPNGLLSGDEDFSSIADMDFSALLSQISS

O=c1cc(N2CCOCC2)oc2c(-c3ccccc3)cccc12
inhibition [1]: Active
inhibition [2]: Active
inhibition [3]: Active

C=C1CC[C@@H]2[C@](C)(CO)[C@H](O)CC[C@@]2(C)[C@@H]1C/C=C1/C(=O)OC[C@H]1O [ANDROGRAPHOLIDE]
Activity [4]: inactive
inhibition [5]: Active
inhibition [6]: Active
Activity [7]: 111%
Activity [8]: 127%
Activity [9]: 36%
Activity [10]: 177%
inhibition [11]: Active
inhibition [12]: Active
inhibition at 20 µM [13]: 73%
viability at 6 h, 20 µM [14]: 87.5%
viability at 6 h, 10 µM [15]: 94.6%
Activity [16]: Non-toxic
viability at 6 h, 5 µM [17]: 96.4%
Activity [18]: Non-toxic
inhibition [19]: Active
Activity [20]: inactive
inhibition [21]: Active
inhibition [22]: Active
inhibition [23]: Active
